# A selection: hits, their analogues and other compounds. The true share with any hit is near 12%.
# CHOP inh – blocks CHOP induction under ER stress; inhibition, % at 10 µM; actives 3.8% (n = 220,000); AID 2732; CHO-K1 CHOP-promoter luciferase, tunicamycin-induced, 15-18 h;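 active = compounds that reduced the stress-induced luciferase reporter signal by more than about 70% of percent inhibition, limit read from the data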;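 note: 0% = tunicamycin plus vehicle and 100% = wells without tunicamycin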
# Arbovirus inh – blocks arbovirus infection; arbovirus infection cell-based antiviral screen; inhibition, % at 10 µM; actives 0.37% (n = 200,000); in the data active = inhibition above about 30%
# Rad51 HR inh – Rad51 (human) homologous recombination inhibition; Q06609; hRad51 DNA strand exchange, fluorescence dequenching; inhibition, % at 10 µM; actives 0.085% (n = 200,000);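 active = inhibition above 40% at the single screening dose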;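 note: 0% = DMSO control wells and 100% = blanks with heterologous ssDNA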
# Target sequence (Q06609 whole entry, looked up): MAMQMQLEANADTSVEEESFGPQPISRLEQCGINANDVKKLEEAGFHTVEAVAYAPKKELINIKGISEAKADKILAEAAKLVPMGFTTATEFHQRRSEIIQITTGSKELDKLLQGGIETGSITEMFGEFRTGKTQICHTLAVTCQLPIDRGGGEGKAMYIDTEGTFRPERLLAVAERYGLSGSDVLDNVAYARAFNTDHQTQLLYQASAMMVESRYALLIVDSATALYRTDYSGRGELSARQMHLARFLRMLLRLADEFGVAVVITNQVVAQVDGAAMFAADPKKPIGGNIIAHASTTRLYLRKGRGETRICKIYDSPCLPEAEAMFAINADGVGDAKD
#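 Material: human Rad51–ssDNA filaments; Probe or stimulus: labelled 47-mer dsDNA for strand exchange; Doses: single 10 µM dose; Incubation: 37 °C 15-min filament assembly, 30-min compound preincubation, 15-min exchange; Technique: FRET fluorescence dequenching, excitation 485 nm, emission 520 nm; Measure: Fluorescence-based percent inhibition, control- and blank-normalised; Benchmarks: plate control and blank wells.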
# L major viab – Leishmania major promastigote growth inhibition; Leishmania major promastigotes, resazurin fluorescence viability; inhibition, % at 10 µM; AID 1063; actives 9% (n = 200,000);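 note: promastigotes grown with compound for 44 hours at 28 °C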
# Wee1 stabilizer – blocks degradation of human Wee1 kinase; actives 1.2% (n = 220,000); P30291; reporter increase, % at 5 µM; HeLa Luc-Wee1K328M stability, luciferase luminescence; 100% = proteasome inhibitor MG132 effect;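 active = activation above the mean of all tested compounds plus 3 SD, set per screening run, cut at about 8.8% in these data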;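 note: cells exposed to compound for 20 h before luminescence read; 0% = DMSO alone and 100% = MG132 at 30 µM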
# PKD1 kinase inh – inhibitors of human PKD1 kinase. Q15139. PKD1 kinase fluorescence polarization assay. inhibition, % (concentration not given with the values). actives 0.056% (n = 200,000)
# An asterisk follows results filed as active; / = not tested or not shown. Cut-off read from the data, not from the text of the source, unless noted: active = inhibition above about 50%; inactive = the rest.
SMILES,CHOP inh,Arbovirus inh,Rad51 HR inh,L major viab,Wee1 stabilizer,PKD1 kinase inh
CCC(c1nnnn1CCOC)N1CCN(c2nc3ccccc3s2)CC1 (stereo unspecified),5.7,-1.2,14.3,3.9,-0.5,-1.8
CN(C)S(=O)(=O)c1ccc(C(=O)Nc2nnc(-c3ccco3)o2)cc1,-8.1,12.4,2.5,-3.2,-3.6,-2.6
Clc1ccc(-c2cc3ccccc3[nH]2)cc1,94.8*,11.7,8.1,-6.9,2.9,3.4
COc1ccccc1NC(=O)Nc1cccnc1,29.1,-4.3,1.1,-3.7,3.5,4.8
CCc1nnc(NS(=O)(=O)c2ccc(NC(=S)NC(=O)/C=C/c3ccccc3)cc2)s1,28.9,2.3,-2.2,-4.8,-0.4,1.0
COc1cccc(/C=N/NC(=O)Cn2cnc3c2c(=O)n(C)c(=O)n3C)c1,11.8,/,10.8,/,0.6,/
COc1cnc(-c2ccccn2)nc1Sc1ccccc1Cl,45.9,-21.8,9.1,100.7*,0.6,-0.7
O=C(NC1CC1)C1CCCN1S(=O)(=O)c1ccc2ccccc2c1 (stereo unspecified),23.0,-11.3,-3.5,-0.7,8.5,-10.3
Cc1cc(OCCOCCNC(C)C)cc(C)c1Cl,34.8,-18.1,/,98.0*,-0.1,4.9
CCOc1ccccc1C(=O)Nc1ccccc1O,10.4,-1.7,1.0,71.2*,3.2,8.1
Cc1ccc(CN2CCN(Cc3cccc4c3OCO4)CC2CCO)cc1 (stereo unspecified),9.6,3.3,/,58.0*,4.9,5.6
CCc1nc2ccccc2c(C(=O)OCC(=O)Nc2cccc(S(=O)(=O)N3CCOCC3)c2)c1C,31.0,-21.7,-3.4,16.3,4.0,-7.9
COC(=O)c1cccc(NC(=O)COc2cccc([N+](=O)[O-])c2)c1,-1.6,-3.1,25.5,11.8,-0.5,3.4
Cc1ccc(S(=O)(=O)c2cc3ccccc3oc2=Nc2ccc3c(c2)OCO3)cc1,5.4,-5.0,-6.6,-4.9,0.4,1.9
CCOc1cc(-c2nc(C)c(C(C)=O)n2O)ccc1OCC(=O)Nc1cccc(C)c1,-9.3,12.7,10.2,-4.4,-0.3,3.5
Cc1cc(C(=O)OCC(=O)c2ccc(Br)s2)c(C)o1,78.7*,1.0,/,-0.8,2.6,-9.3
COc1cnc(-c2ccccn2)nc1Oc1c(C)cccc1C,-88.1,3.8,14.2,72.1*,1.1,-4.6
Cn1ncc2c(N3CCN(c4ccc(Cl)c(Cl)c4)CC3)ncnc21,83.7*,-19.8,10.2,18.4,5.0,-1.6
O=C(C=C=Nc1ccccc1)C(=O)N=C=Cc1ccccc1,95.7*,/,-100.7,/,1.5,/
Cc1ccccc1C(=O)NNC(=O)C(=O)N1CCCCC1,-20.6,-6.8,/,25.9,-0.1,-13.9
CC1=C(C)CC(C(=O)Nc2cccc([N+](=O)[O-])c2)C(C(=O)O)C1 (stereo unspecified),-23.7,2.7,-0.8,66.8*,0.6,-9.1
O=C(COc1ccc(Cl)cc1Cl)NN=C1c2ccccc2-c2ccccc21,85.5*,-30.2,/,19.8,-0.9,5.8
Cc1ccc(OCCN2CCCCCC2)c(C)c1,11.8,11.3,33.6,95.7*,-0.5,-12.1
CCSC1=NC(C)(C)C=C(/C=C/c2ccc(Cl)cc2Cl)N1,34.8,-35.3,/,100.1*,-1.3,9.2
CCOc1ccc(N2C(=O)CC(NCCNc3ccc(C(=O)c4cccs4)cc3)C2=O)cc1 (stereo unspecified),-10.7,-1.1,4.0,-0.2,-1.4,2.4
SMILES,CHOP inh,Arbovirus inh,Rad51 HR inh,L major viab,Wee1 stabilizer,PKD1 kinase inh
COc1cc(OC)c(NS(=O)(=O)c2coc(C(N)=O)c2)cc1Cl,39.7,4.7,7.9,1.6,-3.0,-2.9
CC(C)NC(=O)Cn1c(SCC(=O)N2c3ccccc3CC2C)nc2ccccc21 (stereo unspecified),55.6,3.8,-5.2,13.0,3.3,1.5
COc1ccc(CN(C(=O)c2cc3ccccc3oc2=O)C2CCCCC2)cc1OC,14.7,103.0*,-17.3,8.5,1.5,-4.4
C=CCc1cc(Cl)ccc1OCCCNCCO,23.0,-38.5,6.9,98.2*,1.5,-4.5
Nc1nonc1-n1nnc(C(=O)N/N=C/c2ccccc2Cl)c1COc1ccc(F)cc1,34.8,/,29.7,/,0.5,/
Cn1nnnc1SCC(=O)Nc1ccc(S(=O)(=O)N2CCOCC2)cc1,14.5,/,-5.8,/,1.7,/
Cn1c(=O)c(C(=O)Nc2cccnc2)c(O)c2ccccc21,/,/,/,-1.1,-2.0,-3.3
COc1ccccc1Nc1nccc(N(C)C)c1C#N,16.3,1.5,/,-3.4,-1.6,-1.2
O=S(=O)(c1ccc(Cl)s1)N1CCCc2cccc(O)c21,62.7,-2.0,-1.9,-3.7,9.2*,-3.8
O=C(Nc1nc2ccccc2s1)C1CCCN1S(=O)(=O)c1ccc(Cl)cc1 (stereo unspecified),92.1*,-34.6,3.8,99.3*,2.9,-4.4
CNC(=O)c1cc2cc(OC)ccc2n1CCN(Cc1ccccc1)Cc1ccccc1,31.0,3.5,6.2,100.2*,0.6,-4.6
COc1cc(/C=N/n2cnnc2)ccc1OCCOc1ccccc1,10.1,-1.4,0.5,37.2,2.5,1.2
Cc1cc(/C=C2/SC(=O)N(CC(=O)N3CCOCC3)C2=O)c(C)n1-c1ccccc1F,18.6,4.9,-2.7,8.1,-2.6,4.9
O=C(C[n+]1cccc(/C=N/O)c1)N1CCCc2ccccc21,16.6,12.0,5.4,-3.0,1.5,-4.6
CC(C)c1nc(SCC(=O)Nc2ccc(N(C)C)cc2)c2ccccc2n1,-3.4,-17.3,0.4,9.7,2.1,-12.2
CCOc1cc(/C=C(\CC(=O)O)c2nc3ccccc3s2)ccc1OC,10.9,-0.9,-60.6,98.2*,-3.0,-5.7
Cc1cc(C)c2[nH]c(=O)c(CN(Cc3cccnc3)C(=S)NCCCN(C)C)cc2c1,7.0,4.4,-3.3,1.1,-3.1,-11.5
CCOc1ccc(C2/C(=C(\O)c3cccc(OC)c3)C(=O)C(=O)N2c2ccccn2)cc1OC (stereo unspecified),28.1,/,/,/,-3.4,/
Cc1cc(C)n(-c2nc(Nc3ccccc3)nc(-n3nc(C)cc3C)n2)n1,5.6,-5.9,-7.2,-5.5,-0.3,-11.9
FC(F)(F)c1nnc2ccc(N3CCCCCC3)nn12,15.3,-14.2,4.2,0.9,-3.3,-2.5
COc1ccc(NC(=O)CC2C(=O)N(C)C(=S)N2CCc2ccccc2)cc1 (stereo unspecified),-1.5,-14.9,6.5,9.2,-1.1,1.8
CCOc1ccc(NC(=O)CCC(=O)NNC(=O)COc2ccccc2C)cc1,1.4,0.0,15.5,-1.8,5.3,-8.7
CCN(Cc1ccncc1)C(=O)C(CO)c1ccccc1 (stereo unspecified),6.9,/,/,/,/,/
COc1ccccc1/C=C/C=N/N1CCN(Cc2ccc(Cl)cc2)CC1,5.0,-4.2,8.0,85.3*,-1.5,-2.0
c1ccc(Cn2nnnc2C(c2ccccc2)N2CCN(c3nc4ccccc4s3)CC2)cc1 (stereo unspecified),33.9,29.0,-3.7,99.9*,-0.6,-16.6

# Source: PubChem
